# Assay outcomes as filed in PubChem.
# MEKK2 mut-MEK5: MEK5 binding signal on mutant MEKK2 PB1, primary screen, biochemical, multiplex bead flow cytometry, Alexa488-MEK5; Alexa488-MEK5 binding to MEKK2 mutant; percent response, % at 10 µM; hit rate 0.35% among 290,000; in the data active = percent response above about 24%, passing the limit was not always enough
# MEKK3 PB1 HTS: modulators of MEKK3-MEK5 PB1 binding, primary screen, biochemical, wildtype MEKK3, multiplex bead flow cytometry, Alexa488-MEK5. bead-based flow cytometry, Alexa488-MEK5 binding to MEKK3; actives lie on both sides; 0 = blocked by unlabeled MEK5, 100 = vehicle. binding response (% of control), % at 10 µM. hit rate 1.4% among 290,000. AID 1529, 2009;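 active = binding response more than 3 SD above or below the average of its plate-row segment, actives on both sides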;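 note: Alexa488 bead fluorescence after subtracting the streptavidin-only scavenger bead signal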
# MEKK2wt PB1 HTS: modulators of MEK5 binding to wildtype MEKK2, primary screen, biochemical, multiplex bead flow cytometry, Alexa488-MEK5 | Mitogen-activated protein kinase kinase kinase 2 (Homo sapiens), Q9Y2U5 | Alexa488-MEK5 binding to MEKK2 WT; actives lie on both sides | binding response (% of control), % at 10 µM | hit rate 1.1% among 290,000 | AID 1531, 2009; in the data active = binding response below about 67% or above about 130%
# Apaf-1 inh: inhibitors of human Apaf-1 apoptosome, primary screen, biochemical, DEVD-Rh110 fluorescence, uHTS; inhibition, % at 20 µM; reconstituted apoptosome caspase-3 activity; hit rate 0.71% among 330,000; active = inhibition of at least 40% at 20 µM;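 note: plate controls were DMSO wells for no effect and DEVD-CHO caspase inhibitor wells for full effect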
#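 Material: reconstituted apoptosome with Apaf-1, cytochrome c, caspase-9, procaspase-3, dATP / Buffer or medium: pH 7.5 Hepes buffer with CHAPS, BSA, DTT / Also added: cytochrome c with DEVD-Rh110 / Schedule: compound with Apaf-1, dATP, procaspase-3 30 min, then 50 min reaction, room temperature / Technique: rhodamine 110 fluorescence at Ex 480/Em 540 nm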
# UBC13 inh: UBC13 polyubiquitin chain formation inhibitors, primary screen, biochemical, TR-FRET, uHTS; hit rate 0.47% among 330,000; inhibition, % at 20 µM; Ubiquitin-conjugating enzyme E2 N (Homo sapiens), P61088; in the data active = inhibition above about 45%, passing the limit was not always enough
# Target sequence (P61088 whole entry, looked up): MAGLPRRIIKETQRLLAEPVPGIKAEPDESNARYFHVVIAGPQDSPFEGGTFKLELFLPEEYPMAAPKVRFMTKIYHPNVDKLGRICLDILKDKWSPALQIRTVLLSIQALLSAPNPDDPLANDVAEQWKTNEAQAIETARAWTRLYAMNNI
# MEKK2wt confirm: modulators of MEK5 binding to wildtype MEKK2, confirmation, biochemical, single concentration, multiplex bead flow cytometry | shares compounds with MEKK3 PB1 HTS | Alexa488-MEK5 binding to MEKK2 WT; actives lie on both sides | binding response (% of control), % at 10 µM | hit rate 2.4% among 5,900 | AID 1892, 2009; in the data active = binding response below about 16% or above about 210%; inactive = in between
# MEKK2mut confirm: mutant MEKK2 PB1-MEK5 binding signal retest – biochemical, single concentration, multiplex bead flow cytometry, confirmation; percent response, % at 10 µM; hit rate 2% among 5,900; Alexa488-MEK5 binding to MEKK2 mutant; shares compounds with MEKK3 PB1 HTS; in the data active = percent response mostly above about 71%, no sharp cut-off; inactive = mostly below about 38%;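 note: higher means compound restores mutant binding toward wildtype level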
# MEKK3-MEK5 inh: MEKK3 wild-type PB1 binding to MEK5, inhibitors, confirmation, biochemical, bead multiplex flow cytometry, single concentration, wildtype; shares compounds with MEKK3 PB1 HTS; Alexa488-MEK5 binding to MEKK3; stronger effect = lower value; hit rate 1.8% among 5,900; AID 1894, 2009; binding response (% of control), % at 10 µM;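 active = binding response below 72% of control, or above a set upper limit, though filed actives all read lower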;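 note: 100% = DMSO only wells and 0% = binding blocked by excess unlabeled MEK5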
# Starred values were filed as active, the others as inactive; nt = not tested or not shown; [ ] = dose if it differs, or a comment. Compounds with a hit are over-represented: about 2.9% of the library has one in this group of screens.
SMILES,MEKK2 mut-MEK5,MEKK3 PB1 HTS,MEKK2wt PB1 HTS,Apaf-1 inh,UBC13 inh,MEKK2wt confirm,MEKK2mut confirm,MEKK3-MEK5 inh
CC(C)c1ccc(NC(=O)c2snc3ccc(Cl)cc23)cc1,-1,130*,105,1,-14,103,-3,107
O=C(Nc1ccc(Cl)cc1)NC1CCCCC1,-9,1.0*[inhibitor],-1.0*[inhibitor],4,2,64,-9,95
COc1ccccc1CCn1cnc2c3cc(C)ccc3n(C)c2c1=O,-16,2.0*[inhibitor],2.0*[inhibitor],25,20,104,3,103
CC(=O)Nc1nnc(C2=COCCO2)o1,-4,58*[inhibitor],78,-20,0,101,-1,99
CCC(=O)Nc1ccc(Cl)c(NC(=S)NC(=O)COc2ccccc2)c1,2,102,98,10,3,nt,nt,nt
N#Cc1nc(-c2ccccc2)oc1NCCN1CCCCC1,-21,2.0*[inhibitor],3.0*[inhibitor],4,14,108,2,104
CC1(C)OC(=O)C(=CNC(=O)c2c(F)cccc2F)C(=O)O1,-4,72*[inhibitor],82,9,8,92,-3,95
Cc1ccc(CNC(=O)Cn2c(=O)c3sccc3n(Cc3ccc([N+](=O)[O-])cc3)c2=O)cc1,0,163*,107,-15,-2,104,1,100
O=C(Nc1ccnn1C1CCN(CC2CC=CCC2)CC1)c1ccccc1 (centres undefined),-2,101,104,-4,-5,nt,nt,nt
CC(C)CC(=O)Nc1nnc(SCC(=O)Nc2nccs2)s1,11,106,108,-7,0,nt,nt,nt
O=C(COC(=O)c1ccccc1SCC(=O)N1CCCC1)NC1CCS(=O)(=O)C1 (centres undefined),nt,nt,nt,3,-5,nt,nt,nt
CC(=O)Nc1ccc(/C(C)=N/NS(=O)(=O)c2ccccc2)cc1,0,128*,107,8,-4,108,5,106
CCOc1cc(CNC(C)(C)CO)cc(Br)c1OCc1ccc(Cl)cc1Cl,75*,117,262*,5,39,202,67,116
Cc1ccc2[nH]c3c(=O)n(CC(=O)Nc4ccccc4N4CCN(C)CC4)ncc3c2c1,5,100,121,15,11,nt,nt,nt
O=C(COc1ccc(F)cc1)c1ccc2c(c1)CCCC2,9,109,100,13,-1,nt,nt,nt
O=C(c1ccccc1)c1n[nH]c(-c2ccccc2)cc1=O,-2,97,95,-6,-5,nt,nt,nt
COc1cccc(C(=O)N2CCN(C(=O)c3ccc(-c4ccccc4)cc3)CC2)c1OC,-2,94,93,3,0,nt,nt,nt
COc1cc(CNCCc2c[nH]c3ccccc23)ccc1OCc1ccc(F)cc1,47*,106,197*,19,43,144,14,87
Cc1cc(N2CCCCC2)nc(SCc2ccc(C#N)cc2)n1,4,122*,115,23,12,85,0,91
COc1ccc(CCNCc2ccccc2N2CCCC2)cc1,13,110,119,6,9,nt,nt,nt
CC(C)CN(C(=O)COC(=O)CSc1ccccc1)c1c(N)n(Cc2ccccc2)c(=O)[nH]c1=O,nt,nt,nt,-1,-9,nt,nt,nt
O=C(Nc1ccc(N2CCOCC2)cc1)c1c(F)cccc1Cl,-12,105,90,2,1,nt,nt,nt
Cc1ccc(-c2nc3cnccn3c2Nc2c(C)cccc2C)o1,6,101,108,6,1,nt,nt,nt
CCS(=O)(=O)CCSC1OC(COC(C)=O)C(OC(C)=O)C(OC(C)=O)C1OC(C)=O (centres undefined),-5,94,94,-7,-6,nt,nt,nt
O=C(NCCN1CCOCC1)C(=O)NCC1OCCN1S(=O)(=O)c1ccccc1 (centres undefined),1,100,101,-5,-1,nt,nt,nt
SMILES,MEKK2 mut-MEK5,MEKK3 PB1 HTS,MEKK2wt PB1 HTS,Apaf-1 inh,UBC13 inh,MEKK2wt confirm,MEKK2mut confirm,MEKK3-MEK5 inh
O=C(Cn1cccc1C(=O)c1ccccc1)NCCN1CCCCCC1,25*,115,171*,21,20,157,30,104
Cc1cccc(C(=O)Nc2nnc(S(=O)(=O)N3CCC(C)CC3)s2)c1,1,101,100,2,2,nt,nt,nt
O=C(NCc1ccccc1C(F)(F)F)C1CCC(=O)N(CCCc2ccccc2)C1 (centres undefined),3,104,105,10,-2,nt,nt,nt
Cc1ccc(Cl)cc1NC(=O)COC(=O)CSc1ccccc1,nt,nt,nt,6,-6,nt,nt,nt
CC(C)NCC(O)COc1ccc2c(c1)CCC2 (centres undefined),1,140*,108,-2,8,95,-3,90
CC(C)CCNC(=O)C(c1ccco1)N(Cc1ccccc1)C(=O)c1snc(C(N)=O)c1N (centres undefined),1,99,104,2,32,nt,nt,nt
COc1ccc(C(CNC(=O)c2oc3cc(C)c(C)cc3c2C)N2CCCCC2)cc1 (centres undefined),8,95,127,20,17,nt,nt,nt
O=C(Nc1ccccc1)c1cccc(N2CCCC2=O)c1,-16,61*[inhibitor],77,-2,-8,107,13,110
CS(=O)(=O)c1ccc(CNC(=O)C2(C(F)(F)F)CC(CCCO)CCCO2)cc1 (centres undefined),-3,90,93,-5,8,nt,nt,nt
O=C(CN(Cc1ccco1)C(=O)c1cccc(Cl)c1)Nc1c(Cl)cc(Cl)cc1Cl,4,122*,117,20,-5,102,3,104
COc1ccc(C)cc1N(C(=O)COc1cccc(F)c1)c1nc2ccccc2s1,1,143*,108,-2,6,96,-7,87
Cc1ccc(C)n1-c1ccc(-c2ccnc(N)n2)cc1,14,147*,112,nt,nt,104,5,100
